Data taken from ChEMBL document CHEMBL1157757, “Macrocyclic hexaoxazoles: Influence of aminoalkyl substituents on RNA and DNA G-quadruplex stabilization and cytotoxicity” (Bioorg Med Chem Lett, 2010).

How the values were obtained:
[1] = Cytotoxicity against human RPMI8402 cells after 4 days by MTT assay; format: functional, cell-based; conditions: RPMI 8402, 96 h
In short: (§1)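 Growth inhibition in RPMI 8402, KB3-1, MDR1-expressing KBV-1 and BCRP-expressing KBH5.0 cells; IC50 reported as mean of three experiments ± standard deviation.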

[2] = Cytotoxicity against wild type human KB3-1 cells after 4 days by MTT assay; format: functional, cell-based; conditions: KB 3-1, 96 h; in short: as §1
[3] = Cytotoxicity against multidrug-resistant human KBV1 cells expressing MDR1 after 4 days by MTT assay; format: functional, cell-based; conditions: KB-V1, 96 h; in short: as §1
[4] = Cytotoxicity against multidrug-resistant human KBH5.0 cells expressing BCRP after 4 days by MTT assay; format: functional, cell-based; conditions: KBH5.0 cell, 96 h; in short: as §1
[5] = tested on: Nucleic Acid; test: Binding affinity to human G-quadruplex d[T2G3(T2AG3)3A] DNA assessed as change in transition temperature at 20 uM in presence of 150 mM K+ ions; format: nucleic-acid assay
In short: (§2)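 Quadruplex UV melting of hTel DNA or AurA RNA at 5 µM in strand, ligand 20 µM, in 10 mM potassium phosphate pH 7.5 plus 132 mM KCl (150 mM total K+); Ttran from maxima or minima of first-derivative melting profiles; ΔTtran uncertainty 0.5 °C.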

[6] = tested on: Nucleic Acid; test: Binding affinity to r[AG4CG2-CUG2UCG2AGUG2C] sequence of quadruplex RNA assessed as change in transition temperature at 20 uM in presence of 150 mM K+ ions; format: nucleic-acid assay; in short: as §2
[7] = Cytotoxicity against human RPMI8402 cells; format: functional, cell-based; conditions: RPMI 8402; in short: as §1

ΔTm [5] [°C]	ΔTm [6] [°C]	Structure (SMILES)	IC50 [1] [nM]	IC50 [2] [nM]	IC50 [3] [µM]	IC50 [4] [nM]	IC50 [7] [nM]
		CC(C)[C@@H]1NC(=O)c2coc(n2)-c2coc(n2)-c2coc(n2)C/C=C/c2coc(n2)-c2coc(n2)-c2coc1n2	30	40	3.5	40	
		CC(=O)NCCCC[C@@H]1NC(=O)c2coc(n2)-c2coc(n2)-c2coc(n2)[C@H](CCCCNC(C)=O)NC(=O)c2coc(n2)-c2coc(n2)-c2coc1n2	3300	4000	> 10	4500	
		CC(C)[C@@H]1NC(=O)c2coc(n2)-c2coc(n2)-c2coc(n2)[C@H](CCN)NC(=O)c2coc(n2)-c2coc(n2)-c2coc1n2	1200	2200	> 10	1200	
		CC(=O)NCC[C@@H]1NC(=O)c2coc(n2)-c2coc(n2)-c2coc(n2)[C@H](CCNC(C)=O)NC(=O)c2coc(n2)-c2coc(n2)-c2coc1n2	> 10000	> 10000	> 10	> 10000	
		CC(C)[C@@H]1NC(=O)c2coc(n2)-c2coc(n2)-c2coc(n2)[C@H](CCCCN)NC(=O)c2coc(n2)-c2coc(n2)-c2coc1n2	4800	3400	> 10	3000	
		CC(C)(C)OC(=O)NCCCC[C@@H]1NC(=O)c2coc(n2)-c2coc(n2)-c2coc(n2)[C@H](CCCCNC(=O)OC(C)(C)C)NC(=O)c2coc(n2)-c2coc(n2)-c2coc1n2	400	250	> 10	330	
		CN(C)CC[C@@H]1NC(=O)c2coc(n2)-c2coc(n2)-c2coc(n2)[C@H](CCN(C)C)NC(=O)c2coc(n2)-c2coc(n2)-c2coc1n2	4300	2800	> 10	650	
		NCC[C@@H]1NC(=O)c2coc(n2)-c2coc(n2)-c2coc(n2)[C@H](CCN)NC(=O)c2coc(n2)-c2coc(n2)-c2coc1n2	> 10000	> 10000	> 10	> 10000	
		CC(=O)NCCCC[C@@H]1NC(=O)c2coc(n2)-c2coc(n2)-c2coc(n2)[C@H](C(C)C)NC(=O)c2coc(n2)-c2coc(n2)-c2coc1n2	750	710	> 10	1900	
		NCCC[C@@H]1NC(=O)c2coc(n2)-c2coc(n2)-c2coc(n2)[C@H](CCCN)NC(=O)c2coc(n2)-c2coc(n2)-c2coc1n2	> 10000	6300	> 10	3100	
11.5	19.5	CC(C)[C@@H]1NC(=O)c2coc(n2)-c2coc(n2)-c2coc(n2)[C@H](C(C)C)NC(=O)c2coc(n2)-c2coc(n2)-c2coc1n2 [HEXAOXAZOLE DIVALINE]	540	350	7.7	450	540
		CC(=O)NCCC[C@@H]1NC(=O)c2coc(n2)-c2coc(n2)-c2coc(n2)[C@H](C(C)C)NC(=O)c2coc(n2)-c2coc(n2)-c2coc1n2	2500	3400	> 10	3000	
		CN(C)CCC[C@@H]1NC(=O)c2coc(n2)-c2coc(n2)-c2coc(n2)[C@H](CCCN(C)C)NC(=O)c2coc(n2)-c2coc(n2)-c2coc1n2	> 10000	4200	> 10	3000	
		NCCCC[C@@H]1NC(=O)c2coc(n2)-c2coc(n2)-c2coc(n2)[C@H](CCCCN)NC(=O)c2coc(n2)-c2coc(n2)-c2coc1n2		> 10000	> 10	> 10000	
		CC(C)(C)OC(=O)NCC[C@@H]1NC(=O)c2coc(n2)-c2coc(n2)-c2coc(n2)[C@H](CCNC(=O)OC(C)(C)C)NC(=O)c2coc(n2)-c2coc(n2)-c2coc1n2	350	250	> 10	250	
		CN(C)CCCC[C@@H]1NC(=O)c2coc(n2)-c2coc(n2)-c2coc(n2)[C@H](CCCCN(C)C)NC(=O)c2coc(n2)-c2coc(n2)-c2coc1n2	> 10000	4000	> 10	3600	
		CC(C)[C@@H]1NC(=O)c2coc(n2)-c2coc(n2)-c2coc(n2)[C@H](CCCN)NC(=O)c2coc(n2)-c2coc(n2)-c2coc1n2	2500	800	> 10	380	
		CC(C)(C)OC(=O)NCCC[C@@H]1NC(=O)c2coc(n2)-c2coc(n2)-c2coc(n2)[C@H](CCCNC(=O)OC(C)(C)C)NC(=O)c2coc(n2)-c2coc(n2)-c2coc1n2	1400	450	> 10	380	
		CC(C)[C@@H]1NC(=O)c2coc(n2)-c2coc(n2)-c2coc(n2)[C@H](CCCNC(=O)OC(C)(C)C)NC(=O)c2coc(n2)-c2coc(n2)-c2coc1n2	290	230	> 10	150	
		CC(=O)NCC[C@@H]1NC(=O)c2coc(n2)-c2coc(n2)-c2coc(n2)[C@H](C(C)C)NC(=O)c2coc(n2)-c2coc(n2)-c2coc1n2	950	450	> 10	900	
		CC(C)[C@@H]1NC(=O)c2coc(n2)-c2coc(n2)-c2coc(n2)[C@H](CCNC(=O)OC(C)(C)C)NC(=O)c2coc(n2)-c2coc(n2)-c2coc1n2	310	290	> 10	250	
		CC(=O)NCCC[C@@H]1NC(=O)c2coc(n2)-c2coc(n2)-c2coc(n2)[C@H](CCCNC(C)=O)NC(=O)c2coc(n2)-c2coc(n2)-c2coc1n2	> 10000	> 10000	> 10	> 10000	
24		CC(C)[C@@H]1NC(=O)c2coc(n2)-c2coc(n2)-c2coc(n2)[C@H](CCCN(C)C)NC(=O)c2coc(n2)-c2coc(n2)-c2coc1n2	230	300	> 10	70	
		CC(C)[C@@H]1NC(=O)c2coc(n2)-c2coc(n2)-c2coc(n2)[C@H](CCCCNC(=O)OC(C)(C)C)NC(=O)c2coc(n2)-c2coc(n2)-c2coc1n2	350	300	> 10	330	
